Compounds with a hit are over-represented: about 1.3% of the library has one in this group of screens.
VLA-4 inh – inhibition in a human VLA-4 binding assay. inhibition, % (about 7 µM as worked out from the volumes in the protocol). VLA-4 expressing cells, ligand binding flow cytometry. hit rate 0.2% among 330,000. AID 2557; in the data active = inhibition above about 50%
Hep lipid drop – hepatic lipid droplet formation modulation; inhibition, % at 6.5 µM; AID 1656; hit rate 0.4% among 240,000; AML12 mouse hepatocytes, oleate lipid droplets, BODIPY imaging;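 active = lipid droplet intensity inhibited by at least 50%, with more than 500 cells counted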
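Technique: fluorescence imaging, 20x objective, two fields per well / Assay system: AML12 hepatocytes (mouse) / Measure: % inhibition of lipid droplet signal / Doses: 6.5 µM single-point dosing / Incubation: overnight exposure / Reagent: 100 µM oleic acid challenge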
procasp3 activ – activates human procaspase-3 | P42574 | recombinant procaspase-3 D3A, Ac-DEVD-pNA absorbance 405 nm | activation, % at 8.5 µM | hit rate 0.11% among 330,000;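 active = activation above the mean of all tested compounds plus 3 SD, cut at about 21% in these data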;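 also: 0% = DMSO alone and 100% = DMSO wells spiked with extra 5 µM PC-3 D3A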
Target sequence (P42574 whole entry D9A/D28A/D175A): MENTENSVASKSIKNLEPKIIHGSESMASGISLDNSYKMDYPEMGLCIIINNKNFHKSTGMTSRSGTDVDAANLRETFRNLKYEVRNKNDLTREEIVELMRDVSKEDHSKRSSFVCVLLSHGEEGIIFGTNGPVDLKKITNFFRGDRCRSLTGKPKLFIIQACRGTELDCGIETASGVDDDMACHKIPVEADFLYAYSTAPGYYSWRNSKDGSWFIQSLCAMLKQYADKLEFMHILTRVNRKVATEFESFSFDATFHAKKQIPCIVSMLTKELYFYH
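Assay system: Autoprocessing-dead procaspase-3 D3A mutant enzyme; also added: Ac-DEVD-pNA; doses: one concentration, 8.5 µM nominal, 0.8% DMSO; times: 1 h compound preincubation, 2 h substrate hydrolysis at 25 °C; technique: 405 nm absorbance of p-nitroaniline, reads at 0 and 120 min; measure: % activation between DMSO and enzyme-spiked controls; repeats: single replicate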
GRK2 inh – human GRK2 inhibition via aptamer displacement | P25098 | bead flow cytometry, FAM-aptamer displacement from GRK2 | inhibition of aptamer binding, % at 10 µM | hit rate 0.59% among 330,000;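 active = inhibition of aptamer binding above 40%, roughly 3 SD of noise, on plates passing a quality check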;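 also: median bead fluorescence of bound FAM aptamer so fluorescent compounds give negative values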
proCasp7 act – activates human procaspase-7, counter-screen for procaspase-3 activators. P55210. recombinant procaspase-7, Ac-DEVD-pNA absorbance 405 nm; D23A/D198A/D206A triple mutant, cannot self-cleave; scale: DMSO 0, 5 µM enzyme 100. activation, % at 8.5 µM. hit rate 0.093% among 330,000;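 active = percent activation above the screen-wide mean plus 3 SD, cut at about 25% in these data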
Target sequence (P55210 whole entry D23A/D198A/D206A): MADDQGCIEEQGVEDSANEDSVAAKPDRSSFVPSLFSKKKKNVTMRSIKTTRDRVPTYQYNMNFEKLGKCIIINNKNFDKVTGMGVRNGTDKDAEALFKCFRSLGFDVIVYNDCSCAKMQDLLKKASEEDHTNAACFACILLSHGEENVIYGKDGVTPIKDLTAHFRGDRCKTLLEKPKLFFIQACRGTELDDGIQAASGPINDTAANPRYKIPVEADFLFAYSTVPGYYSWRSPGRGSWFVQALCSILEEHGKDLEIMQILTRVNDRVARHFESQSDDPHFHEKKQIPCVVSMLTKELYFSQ
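System: Uncleavable procaspase-7 mutant enzyme; Amount: 2 µM procaspase-7 mutant as dispensed; Schedule: 1 h compound preincubation, 2 h substrate cleavage, 25 °C; Measured by: 405 nm absorbance of p-nitroaniline; Evaluation: percent activation from buffer-corrected 0–120 min absorbance change; Control set: low DMSO alone, high DMSO plus 5 µM PC-7.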
GASC-1 inh – blocks human GASC-1 demethylase activity; GST-JMJD2C(1-420) H3K9me3 demethylation, DELFIA europium; hit rate 0.069% among 330,000; AID 2099; inhibition, % at 2.35 µM; Q9H3R0;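 active = more than half of a compound's replicate wells show inhibition beyond 50%, single wells judged on their own value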;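 also: signal counts dimethyl H3K9 product captured on neutravidin plate; 0% = median of DMSO wells and 100% = 0.3 times that DMSO median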
GRK2 CP1 – human GRK2 inhibition confirmation, cherry pick 1; shares compounds with GRK2 inh; bead-bound GRK2, FAM-aptamer displacement, flow cytometry; aptamer displacement, % at 10 µM; hit rate 4% among 2,000;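 active = aptamer displacement above 40%, near three times the noise of non-fluorescent compounds, on plates passing quality checks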;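 also: negative values mostly reflect intrinsic compound fluorescence rather than true enhancement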
Aptamer quench SP – counter-screen for GRK2 aptamer inhibitors: fluorescent aptamer quenchers; shares compounds with GRK2 inh; Carboxyfluorescein RNA aptamer on beads, flow cytometry quenching; hits give low values; fluorescence response (% of DMSO), % at 10 µM; 2,000 tested, under 10 active;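 active = compounds that quench the bead-bound fluorescent RNA probe, cutting fluorescence to under half of the solvent control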;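 also: counterscreen run without GRK2 so only probe quenching by compound is measured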
GRK2 confirm 2 – confirmation of human GRK2 inhibitors binding RNA aptamer site | shares compounds with GRK2 inh | bead-bound GRK2, FAM-aptamer displacement, flow cytometry | inhibition of aptamer binding, % at 10 µM | 360 tested, under 10 active;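 active = inhibition of aptamer binding above 40%, about triple the noise seen with nonglowing compounds, on plates passing quality control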;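 also: negative values mostly come from compounds that fluoresce themselves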
FAM quench CP2 – aptamer fluorescence quenching in GRK2 counter-screen; shares compounds with GRK2 inh; carboxyfluorescein RNA aptamer beads, flow cytometry quenching; hits give low values; fluorescence response vs DMSO, % at 10 µM; 360 tested, under 10 active; AID 588494;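 active = response vs DMSO under 50%, meaning signal dropped by over half, treated as fluorescence quencher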;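 also: labelled aptamer on streptavidin beads without GRK2 as a quench counter-screen; 100% = bead fluorescence of DMSO wells and lower means quenching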
Starred values were filed as active, the others as inactive; . = not tested or not shown.

SMILES	VLA-4 inh	Hep lipid drop	procasp3 activ	GRK2 inh	proCasp7 act	GASC-1 inh	GRK2 CP1	Aptamer quench SP	others
O=C(NC1=NCCS1)C1CCN(S(=O)(=O)c2cc([N+](=O)[O-])ccc2Cl)CC1	8	.	-7	26	3	-1	1	94
Cc1ccc(CSc2nnc(-c3ccc(S(=O)(=O)N4CCCC4)cc3)o2)cc1	-2	.	3	59*	0	2	-2	95
COc1cc([C@@H]2C[C@H]3CN(c4ccccc4)C(=O)[C@]34CCCN24)cc(OC)c1OC	-1	3	3	0	6	67	.	.
Cc1oc(-c2ccccc2Cl)nc1CSc1nc2c(c(=O)[nH]1)CCC2	-8	18	1	56*	4	3	7	99
COC(=O)c1ccc(Oc2ccc3nncn3n2)cc1	27	9	4	49*	-9	11	0	100
CC1CN(C(=O)c2cccc(S(=O)(=O)N3CCOCC3)c2)CC(C)O1 (stereo unspecified)	12	.	5	27	0	5	1	100
Cc1cccc(S(=O)(=O)Nc2cc(Cl)ccc2N2CCOCC2)c1	2	.	2	81*	4	2	-2	106
Cc1ccc(-c2c(C#N)c(N)n(-c3ccc(C)cc3)c(=O)c2C#N)cc1	19	1	5	42*	-17	6	-7	129
Cc1ccc(NC(=O)CC(C)S(=O)(=O)c2ccc3c(c2)NC(=O)CO3)c(Cl)c1 (stereo unspecified)	11	0	-4	0	-1	37	.	.	GRK2 confirm 2=-40;FAM quench CP2=102
O=C(NNS(=O)(=O)c1ccc([N+](=O)[O-])cc1)C(=O)Nc1cccc(C(=O)O)c1	4	-2	-3	69*	-16	27	5	102
NC(=O)CC[C@H](NC(=O)c1ccc(F)cc1)C(=O)OCC(=O)NCc1ccc2c(c1)OCO2	4	.	1	0	14	-7	.	.
CC1(C(=O)N2CC3(CC(c4cccc(NC(=O)CC(c5ccccc5)c5ccccc5)c4)=NO3)C[C@@H]2C(N)=O)CC1 (stereo partly specified)	6	.	2	0	1	13	.	.	GRK2 confirm 2=6;FAM quench CP2=99
CC(C)N(C(=O)CSc1nnnn1-c1ccc2c(c1)OCO2)C(C)C	4	1	-7	0	-7	-12	.	.
Cc1cn(C2OC(COC(=O)c3ccccc3)C(OC(=O)c3ccccc3)C2OC(=O)c2ccccc2)c(=O)[nH]c1=O (stereo unspecified)	-52	0	-12	100*	2	-8	-1	104
Cc1cc(C)n2nc(C(=O)N3CCCC(Nc4ccc(F)c(F)c4)C3)cc2n1 (stereo unspecified)	14	-15	1	85*	4	31	.	.	GRK2 confirm 2=9;FAM quench CP2=102
O=C(NCc1ccccn1)C1CCN(Cc2cnn(-c3ccccc3)c2-n2cccc2)CC1	4	-7	5	0	5	-1	2	95
O=C(COc1cccc(F)c1)NNC(=O)Cc1ccc(S(=O)(=O)N2CCOCC2)s1	-15	.	-8	46*	-10	0	0	95
O=C(COC(=O)Cc1ccc(-c2ccccc2)cc1)NCc1ccc(F)cc1	0	-2	-2	8	-12	-1	-1	99
COc1ccc(Nc2cc(C)c3ccc(O)cc3n2)cc1	23	1	-8	0	-1	-4	.	.
CCN(CCO)Cc1csc2cccc(Br)c12	23	.	-1	1	3	4	.	.
Cc1ccc2c(c1)-c1c(ssc1=S)C(C)(C)N2C(=O)CSC1=NCCS1	-2	27	8	1	-3	2	.	.
CCCc1ccc(OCc2ccc(C(=O)N3CCN(c4ccccn4)CC3)o2)c(OC)c1	9	-32	2	47*	8	-1	2	96
CN(CCc1ccccc1)C(=O)CCc1nnc(Cc2ccc3c(c2)OCO3)o1	0	0	3	2	2	8	.	.
Cc1cc([N+](=O)[O-])ccc1NC(=O)CSc1nncn1-c1cccnc1	-2	-8	-6	0	4	-28	.	.
COC(CNC(=O)CN1CCN(Cc2ccc(F)cc2Cl)C1=O)OC	5	.	-1	17	11	0	-3	96
SMILES	VLA-4 inh	Hep lipid drop	procasp3 activ	GRK2 inh	proCasp7 act	GASC-1 inh	GRK2 CP1	Aptamer quench SP	others
O=C(NCc1ccccc1Cl)c1cccc(NC2=NC3CS(=O)(=O)CC3S2)c1 (stereo unspecified)	-5	-8	-3	2	12	1	-2	97
Cc1ccccc1CN1CCCC(C(=O)Nc2ccc(-c3ccn[nH]3)cc2)C1 (stereo unspecified)	9	-5	5	0	-3	-18	.	.
O=C(NC1CCN(Cc2ccccc2)CC1)c1ccc(S(=O)(=O)NCc2ccco2)cc1	0	3	2	0	1	-3	.	.
COc1cc(C(C)=O)ccc1OCC(=O)Nc1ccccc1N1CCCCC1	-3	.	3	1	1	-3	.	.
Cc1ccc(NC(=O)CN(C)C(=O)c2cccc(S(=O)(=O)NCc3ccccc3)c2)cc1	34	.	12	91*	7	4	-3	110
CCc1ccc(-c2nc(SCC(=O)c3c(N)n(C4CC4)c(=O)[nH]c3=O)n[nH]2)cc1	1	.	-2	0	8	-2	.	.
CC(=O)Nc1cccc(-n2nnc(SCC(=O)Nc3ccc(F)c(Cl)c3)n2)c1	11	-4	-2	86*	0	-3	1	99
CC1CCCCN1C(=O)Cn1cc(C(=O)c2ccco2)c2ccccc21 (stereo unspecified)	-4	0	-3	97*	13	8	2	98
CCCN(CC(=O)Nc1ccc(Cl)cc1Cl)C(=O)/C=C/c1ccco1	4	-9	3	1	2	6	.	.
CN(c1ccccc1)S(=O)(=O)c1ccc(C(=O)N2CCCC2)cc1	18	.	3	58*	11	0	0	101
O=C(CCc1ccccc1)NCCS(=O)(=O)N1CCN(c2ccccc2)CC1	-10	.	1	0	-3	-7	.	.
CN(C(=O)C1CC1)C1CCS(=O)(=O)C1 (stereo unspecified)	6	.	-7	0	7	-12	.	.
COc1cccc(-c2sc3ccc(OC)cc3c2-c2ccc(C(N)=O)cc2)c1	26	.	1	0	1	2	.	.
NS(=O)(=O)c1ccc2nc(NC(=O)c3ccc(Br)o3)sc2c1	9	12	1	54*	-3	3	4	93

High-throughput results from PubChem BioAssay.
